Tested on: not listed separately
Experiment: Inhibition of Escherichia coli PDHC-E1 expressed in Escherichia coli TB1 using 2,6-dichlorophenolindophenol as substrate after 3 mins
Settings: not given
In short: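 MBP-fusion enzyme was expressed in E. coli TB1 grown in LB with 2% glucose and ampicillin at 37 °C to A600 0.6–0.8, then induced with 0.5 mM IPTG for 7 h at 25 °C. Protein was purified by MBP affinity to >95% purity and quantified by Bradford. The assay buffer was 50 mM K3PO4 pH 7.2 with 2.0 mM pyruvate substrate and 0.8 mM 2,6-DCIP. Enzyme and inhibitor were preincubated 3 min at 37 °C, and then ThDP was added to start the reaction. DCIP reduction was read at 600 nm. IC50 was obtained by fitting initial rates against varied inhibitor concentration to the Hill equation.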
In the case of `CCOC(=O)c1ccc(OCc2cn(Cc3cnc(C)nc3N)nn2)cc1`, the IC50 is reported as 28.8 µM.
Compound `Cc1ccc(Cl)c(OCc2cn(Cc3cnc(C)nc3N)nn2)c1` has an IC50 of 29 µM.
`Cc1ncc(Cn2cc(COc3ccc(F)cc3Cl)nn2)c(N)n1` gave an IC50 of 43.3 µM.
With `Cc1ncc(Cn2nnc(COc3ccc([N+](=O)[O-])cc3)c2I)c(N)n1` the IC50 was 5.33 µM.
Work on `Cc1ncc(Cn2cc(COc3ccc([N+](=O)[O-])cc3[N+](=O)[O-])nn2)c(N)n1` yielded an IC50 of 11.3 µM.
In the case of `Cc1ncc(Cn2cc(COc3ccccc3[N+](=O)[O-])nn2)c(N)n1`, the IC50 is reported as 36.3 µM.
For `COc1ccc(OCc2cn(Cc3cnc(C)nc3N)nn2)cc1`, the IC50 was 81.6 µM.
Compound `Cc1ncc(Cn2cc(COc3ccc(Cl)c(C)c3)nn2)c(N)n1` has an IC50 of 26.2 µM.
`Cc1ncc(Cn2cc(COc3ccc(Cl)cc3Cl)nn2)c(N)n1` showed an IC50 of 18.7 µM.
Compound `Cc1ncc(Cn2cc(COc3ccc(Cl)cc3)nn2)c(N)n1` has an IC50 of 26.4 µM.
Work on `COC(=O)Cc1ccc(OCc2cn(Cc3cnc(C)nc3N)nn2)cc1` yielded an IC50 of 102 µM.
`Cc1ncc(Cn2nnc(COc3ccccc3)c2I)c(N)n1` showed an IC50 of 19.6 µM.
For `Cc1ncc(Cn2cc(COc3cccc(C(F)(F)F)c3)nn2)c(N)n1`, the IC50 was 32.7 µM.

Tested on: Fusarium graminearum
Experiment: Antifungal activity against Gibberella zeae assessed as inhibition of mycelium growth at 100 ug/ml after 48 hrs
Type: functional
Settings: read-out: GI
In short: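 Poisoned-medium plate test: compound mixed into molten medium and poured into dishes; once set, each plate was seeded with a 5 mm mycelium disk, inverted, and held at 28 °C for 48 h. The blank control was medium without sample, and tests were run in triplicate. Mycelial diameter was measured, and inhibition was taken as I = [(C − T)/C] × 100%, with C the mean blank diameter and T the mean treated diameter.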
`Cc1ncc(Cn2cc(COc3ccc([N+](=O)[O-])cc3Cl)nn2)c(N)n1` showed an inhibition of growth at 100 µg/mL of 0%.
`Cc1ncc(Cn2cc(COc3ccc([N+](=O)[O-])cc3)nn2)c(N)n1` gave an inhibition of growth at 100 µg/mL of 0%.
`Cc1ncc(Cn2nnc(COc3ccc([N+](=O)[O-])cc3)c2I)c(N)n1` gave an inhibition of growth at 100 µg/mL of 68%.
In the case of `Cc1ncc(Cn2cc(COc3ccc([N+](=O)[O-])cc3[N+](=O)[O-])nn2)c(N)n1`, the inhibition of growth at 100 µg/mL is reported as 48%.
For `Cc1ncc(Cn2cc(COc3ccccc3)nn2)c(N)n1`, the inhibition of growth at 100 µg/mL was 0%.
`CC1COC(Cn2cncn2)(c2ccc(Oc3ccc(Cl)cc3)cc2Cl)O1` (configuration not stated) [DIFENOCONAZOLE] gave an inhibition of growth at 100 µg/mL of 98%.
`Cc1ncc(Cn2cc(COc3ccc(C(=O)O)cc3)nn2)c(N)n1` showed an inhibition of growth at 100 µg/mL of 21%.
`Cc1ncc(Cn2cc(COc3ccc(Cl)cc3)nn2)c(N)n1` showed an inhibition of growth at 100 µg/mL of 51%.
In the case of `Cc1ncc(Cn2nnc(COc3ccccc3)c2I)c(N)n1`, the inhibition of growth at 100 µg/mL is reported as 59%.

Tested on: Rhizoctonia solani
Experiment: Antifungal activity against Rhizoctonia solani assessed as inhibition of mycelium growth at 100 ug/ml after 48 hrs
Type: functional
Settings: read-out: GI
In short: (§1)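 Poisoned-agar mycelial growth test. Compound mixed into medium and poured into dishes. Once solidified, plates were inoculated with a 5 mm mycelium disk, inverted and incubated at 28 °C for 48 h. Medium without sample served as blank. Mycelial elongation radius was measured in triplicate. Inhibition (%) = [(C − T)/C] × 100, where C and T are the mean mycelial diameters of the blank and the treated plates.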
For `Cc1ncc(Cn2cc(COc3ccc([N+](=O)[O-])cc3Cl)nn2)c(N)n1`, the inhibition of growth at 100 µg/mL was 31%.
Compound `Cc1ncc(Cn2cc(COc3ccc([N+](=O)[O-])cc3)nn2)c(N)n1` has an inhibition of growth at 100 µg/mL of 24%.
Compound `Cc1ncc(Cn2nnc(COc3ccc([N+](=O)[O-])cc3)c2I)c(N)n1` has an inhibition of growth at 100 µg/mL of 97%.
With `Cc1ncc(Cn2cc(COc3ccc([N+](=O)[O-])cc3[N+](=O)[O-])nn2)c(N)n1` the inhibition of growth at 100 µg/mL was 0%.
With `Cc1ncc(Cn2cc(COc3ccccc3)nn2)c(N)n1` the inhibition of growth at 100 µg/mL was 0%.
`CC1COC(Cn2cncn2)(c2ccc(Oc3ccc(Cl)cc3)cc2Cl)O1` (configuration not stated) [DIFENOCONAZOLE] gave an inhibition of growth at 100 µg/mL of 100%.
Work on `Cc1ncc(Cn2cc(COc3ccc(C(=O)O)cc3)nn2)c(N)n1` yielded an inhibition of growth at 100 µg/mL of 0%.
With `Cc1ncc(Cn2cc(COc3ccc(Cl)cc3)nn2)c(N)n1` the inhibition of growth at 100 µg/mL was 23%.
In the case of `Cc1ncc(Cn2nnc(COc3ccccc3)c2I)c(N)n1`, the inhibition of growth at 100 µg/mL is reported as 96%.

Tested on: Botrytis cinerea
Experiment: Antifungal activity against Botryotinia fuckeliana assessed as inhibition of mycelium growth at 100 ug/ml after 48 hrs
Type: functional
Settings: read-out: GI
In short: as §1
With `Cc1ncc(Cn2cc(COc3ccc([N+](=O)[O-])cc3Cl)nn2)c(N)n1` the inhibition of growth at 100 µg/mL was 44%.
With `Cc1ncc(Cn2cc(COc3ccc([N+](=O)[O-])cc3)nn2)c(N)n1` the inhibition of growth at 100 µg/mL was 37%.
For `Cc1ncc(Cn2nnc(COc3ccc([N+](=O)[O-])cc3)c2I)c(N)n1`, the inhibition of growth at 100 µg/mL was 84%.
`Cc1ncc(Cn2cc(COc3ccc([N+](=O)[O-])cc3[N+](=O)[O-])nn2)c(N)n1` showed an inhibition of growth at 100 µg/mL of 54%.
`Cc1ncc(Cn2cc(COc3ccccc3)nn2)c(N)n1` showed an inhibition of growth at 100 µg/mL of 53%.
Work on `CC1COC(Cn2cncn2)(c2ccc(Oc3ccc(Cl)cc3)cc2Cl)O1` (configuration not stated) [DIFENOCONAZOLE] yielded an inhibition of growth at 100 µg/mL of 96%.
In the case of `Cc1ncc(Cn2cc(COc3ccc(C(=O)O)cc3)nn2)c(N)n1`, the inhibition of growth at 100 µg/mL is reported as 67%.
In the case of `Cc1ncc(Cn2cc(COc3ccc(Cl)cc3)nn2)c(N)n1`, the inhibition of growth at 100 µg/mL is reported as 73%.
`Cc1ncc(Cn2nnc(COc3ccccc3)c2I)c(N)n1` showed an inhibition of growth at 100 µg/mL of 88%.

Tested on: Alternaria solani
Experiment: Antifungal activity against Alternaria solani assessed as inhibition of mycelium growth at 100 ug/ml after 48 hrs
Type: functional
Settings: read-out: GI
In short: as §1
In the case of `Cc1ncc(Cn2cc(COc3ccc([N+](=O)[O-])cc3Cl)nn2)c(N)n1`, the inhibition of growth at 100 µg/mL is reported as 20%.
For `Cc1ncc(Cn2cc(COc3ccc([N+](=O)[O-])cc3)nn2)c(N)n1`, the inhibition of growth at 100 µg/mL was 24%.
For `Cc1ncc(Cn2nnc(COc3ccc([N+](=O)[O-])cc3)c2I)c(N)n1`, the inhibition of growth at 100 µg/mL was 66%.
`Cc1ncc(Cn2cc(COc3ccc([N+](=O)[O-])cc3[N+](=O)[O-])nn2)c(N)n1` showed an inhibition of growth at 100 µg/mL of 0%.
`Cc1ncc(Cn2cc(COc3ccccc3)nn2)c(N)n1` gave an inhibition of growth at 100 µg/mL of 25%.
`CC1COC(Cn2cncn2)(c2ccc(Oc3ccc(Cl)cc3)cc2Cl)O1` (configuration not stated) [DIFENOCONAZOLE] gave an inhibition of growth at 100 µg/mL of 100%.
Work on `Cc1ncc(Cn2cc(COc3ccc(C(=O)O)cc3)nn2)c(N)n1` yielded an inhibition of growth at 100 µg/mL of 33%.
For `Cc1ncc(Cn2cc(COc3ccc(Cl)cc3)nn2)c(N)n1`, the inhibition of growth at 100 µg/mL was 44%.
`Cc1ncc(Cn2nnc(COc3ccccc3)c2I)c(N)n1` gave an inhibition of growth at 100 µg/mL of 57%.

Tested on: Alternaria alternata
Experiment: Antifungal activity against Alternaria alternata Keissler assessed as inhibition of mycelium growth at 100 ug/ml after 48 hrs
Type: functional
Settings: read-out: GI
In short: as §1
With `Cc1ncc(Cn2cc(COc3ccc([N+](=O)[O-])cc3Cl)nn2)c(N)n1` the inhibition of growth at 100 µg/mL was 36%.
`Cc1ncc(Cn2cc(COc3ccc([N+](=O)[O-])cc3)nn2)c(N)n1` gave an inhibition of growth at 100 µg/mL of 33%.
For `Cc1ncc(Cn2nnc(COc3ccc([N+](=O)[O-])cc3)c2I)c(N)n1`, the inhibition of growth at 100 µg/mL was 59%.
`Cc1ncc(Cn2cc(COc3ccc([N+](=O)[O-])cc3[N+](=O)[O-])nn2)c(N)n1` gave an inhibition of growth at 100 µg/mL of 0%.
In the case of `Cc1ncc(Cn2cc(COc3ccccc3)nn2)c(N)n1`, the inhibition of growth at 100 µg/mL is reported as 43%.
For `CC1COC(Cn2cncn2)(c2ccc(Oc3ccc(Cl)cc3)cc2Cl)O1` (configuration not stated) [DIFENOCONAZOLE], the inhibition of growth at 100 µg/mL was 100%.
For `Cc1ncc(Cn2cc(COc3ccc(C(=O)O)cc3)nn2)c(N)n1`, the inhibition of growth at 100 µg/mL was 57%.
Work on `Cc1ncc(Cn2cc(COc3ccc(Cl)cc3)nn2)c(N)n1` yielded an inhibition of growth at 100 µg/mL of 52%.
With `Cc1ncc(Cn2nnc(COc3ccccc3)c2I)c(N)n1` the inhibition of growth at 100 µg/mL was 23%.

Tested on: not listed separately
Experiment: Antifungal activity against Colletotrichum orbiculare assessed as inhibition of mycelium growth at 100 ug/ml after 48 hrs
Type: functional
Settings: not given
In short: as §1
Work on `Cc1ncc(Cn2cc(COc3ccc([N+](=O)[O-])cc3Cl)nn2)c(N)n1` yielded a growth inhibition (GI) of 57%.
With `Cc1ncc(Cn2cc(COc3ccc([N+](=O)[O-])cc3)nn2)c(N)n1` the growth inhibition (GI) was 43%.
In the case of `Cc1ncc(Cn2nnc(COc3ccc([N+](=O)[O-])cc3)c2I)c(N)n1`, the growth inhibition (GI) is reported as 35%.
For `Cc1ncc(Cn2cc(COc3ccc([N+](=O)[O-])cc3[N+](=O)[O-])nn2)c(N)n1`, the growth inhibition (GI) was 42%.
In the case of `Cc1ncc(Cn2cc(COc3ccccc3)nn2)c(N)n1`, the growth inhibition (GI) is reported as 40%.
`CC1COC(Cn2cncn2)(c2ccc(Oc3ccc(Cl)cc3)cc2Cl)O1` (configuration not stated) [DIFENOCONAZOLE] gave a growth inhibition (GI) of 97%.
`Cc1ncc(Cn2cc(COc3ccc(C(=O)O)cc3)nn2)c(N)n1` showed a growth inhibition (GI) of 42%.
`Cc1ncc(Cn2cc(COc3ccc(Cl)cc3)nn2)c(N)n1` gave a growth inhibition (GI) of 50%.
Work on `Cc1ncc(Cn2nnc(COc3ccccc3)c2I)c(N)n1` yielded a growth inhibition (GI) of 45%.
